Reference: ChEMBL document CHEMBL4229368, “N,N'-disubstituted cinnamamide derivatives potentiate ciprofloxacin activity against overexpressing NorA efflux pump Staphylococcus aureus 1199B strains” (Eur J Med Chem, 2018)

How the values were obtained:
Staphylococcus aureus [1] = test: Potentiation of ciprofloxacin-induced antibacterial activity against wild type Staphylococcus aureus SA1199 assessed as fold reduction in ciprofloxacin MIC at 81.3 uM after 18 to 24 hrs by broth microdilution method; type: functional
How it was run: (§1)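 Ciprofloxacin MIC by CLSI/CASFM broth microdilution in Mueller-Hinton II, two-fold serial dilutions, inoculum 5.10⁵ CFU/mL, 37 °C for 18-24 h. MIC is the lowest concentration with no visible growth. Test agent co-administered at a fixed final concentration without antibacterial activity (10 or 30 µg/mL, or 1/4 MIC where intrinsically active). Result is fold reduction of ciprofloxacin MIC. At least three independent experiments.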

Staphylococcus aureus [2] = test: Growth inhibition of wild type Staphylococcus aureus SA1199 assessed as non-toxic concentration after 18 to 24 hrs by broth microdilution method; type: organism-based; details: pooled result: one value given for 2 cell lines, strains, targets or settings, read-out: Activity
Staphylococcus aureus [3] = test: Bactericidal activity against wild type Staphylococcus aureus SA1199 at 30 ug/ml after 18 to 24 hrs by broth microdilution method; type: ADME, organism-based; details: in vitro
[4] = Cytotoxicity against human MRC5 cells assessed as reduction in cell viability after 72 hrs by MTT assay; type: cell-based
How it was run: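 MRC5 human lung fibroblasts plated in triplicate at 6000 cells/well in MEM with 10% FBS and incubated overnight at 37 °C, 5% CO2. Compound or DMSO vehicle applied for 72 h, then MTT 1 mg/mL added for 3 h at 37 °C. Formazan dissolved in 0.01 M HCl in isopropanol for 15 min. A570 read minus A690; GI50 as mean SD of ≥3 independent experiments.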

[5] = molecular target: T1, Quinolone resistance protein NorA (Staphylococcus aureus) (UniProt P0A0J7); test: Inhibition of NorA in Staphylococcus aureus SA1199B assessed as potentiation of ciprofloxacin-induced antibacterial activity by measuring fold reduction in ciprofloxacin MIC at 81.3 uM after 18 to 24 hrs by broth microdilution method; how it was run: as §1
T1 sequence (whole entry): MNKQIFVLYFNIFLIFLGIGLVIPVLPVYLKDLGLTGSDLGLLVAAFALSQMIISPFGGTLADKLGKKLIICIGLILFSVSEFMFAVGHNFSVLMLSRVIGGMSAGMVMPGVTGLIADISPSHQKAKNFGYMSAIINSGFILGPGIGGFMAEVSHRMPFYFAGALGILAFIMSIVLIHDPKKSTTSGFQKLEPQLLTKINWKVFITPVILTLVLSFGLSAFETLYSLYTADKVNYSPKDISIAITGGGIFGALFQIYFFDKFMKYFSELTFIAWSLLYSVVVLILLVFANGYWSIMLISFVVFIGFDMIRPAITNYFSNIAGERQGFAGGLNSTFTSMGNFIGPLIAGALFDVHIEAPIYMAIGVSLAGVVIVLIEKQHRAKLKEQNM

Staphylococcus aureus [6] = test: Growth inhibition of Staphylococcus aureus SA1199B over-expressing NorA at 3.9 ug/ml after 18 to 24 hrs by broth microdilution method; type: organism-based
Staphylococcus aureus [7] = test: Growth inhibition of wild type Staphylococcus aureus SA1199 after 18 to 24 hrs by broth microdilution method; type: organism-based
Staphylococcus aureus [8] = test: Growth inhibition of wild type Staphylococcus aureus SA1199 at 3.9 ug/ml after 18 to 24 hrs by broth microdilution method; type: organism-based
Staphylococcus aureus [9] = test: Potentiation of ciprofloxacin-induced antibacterial activity against wild type Staphylococcus aureus SA1199 assessed as fold reduction in ciprofloxacin MIC at 8.5 uM after 18 to 24 hrs by broth microdilution method; type: functional; how it was run: as §1
[10] = molecular target: T1, Quinolone resistance protein NorA (Staphylococcus aureus); test: Inhibition of NorA in Staphylococcus aureus SA1199B assessed as potentiation of ciprofloxacin-induced antibacterial activity by measuring fold reduction in ciprofloxacin MIC at 8.5 uM after 18 to 24 hrs by broth microdilution method; how it was run: as §1
Staphylococcus aureus [11] = test: Growth inhibition of Staphylococcus aureus SA1199B over-expressing NorA at 15.6 ug/ml after 18 to 24 hrs by broth microdilution method; type: organism-based
[12] = molecular target: T1, Quinolone resistance protein NorA (Staphylococcus aureus); test: Inhibition of NorA in Staphylococcus aureus SA1199B assessed as potentiation of ciprofloxacin-induced antibacterial activity by measuring fold reduction in ciprofloxacin MIC at 37.1 uM after 18 to 24 hrs by broth microdilution method; how it was run: as §1
Staphylococcus aureus [13] = test: Potentiation of ciprofloxacin-induced antibacterial activity against wild type Staphylococcus aureus SA1199 assessed as fold reduction in ciprofloxacin MIC at 37.1 uM after 18 to 24 hrs by broth microdilution method; type: functional; how it was run: as §1
Staphylococcus aureus [14] = test: Bactericidal activity against wild type Staphylococcus aureus SA1199 at 10 ug/ml after 18 to 24 hrs by broth microdilution method; type: ADME, organism-based
[15] = molecular target: T1, Quinolone resistance protein NorA (Staphylococcus aureus); test: Inhibition of NorA in Staphylococcus aureus SA1199B assessed as potentiation of ciprofloxacin-induced antibacterial activity by measuring fold reduction in ciprofloxacin MIC at 20.6 uM after 18 to 24 hrs by broth microdilution method; how it was run: as §1
Staphylococcus aureus [16] = test: Potentiation of ciprofloxacin-induced antibacterial activity against wild type Staphylococcus aureus SA1199 assessed as fold reduction in ciprofloxacin MIC at 20.6 uM after 18 to 24 hrs by broth microdilution method; type: functional; how it was run: as §1
Staphylococcus aureus [17] = test: Potentiation of ciprofloxacin-induced antibacterial activity against wild type Staphylococcus aureus SA1199 assessed as fold reduction in ciprofloxacin MIC at 32.9 uM after 18 to 24 hrs by broth microdilution method; type: functional
[18] = molecular target: T1, Quinolone resistance protein NorA (Staphylococcus aureus); test: Inhibition of NorA in Staphylococcus aureus SA1199B assessed as potentiation of ciprofloxacin-induced antibacterial activity by measuring fold reduction in ciprofloxacin MIC at 80.6 uM after 18 to 24 hrs by broth microdilution method; how it was run: as §1
Staphylococcus aureus [19] = test: Potentiation of ciprofloxacin-induced antibacterial activity against wild type Staphylococcus aureus SA1199 assessed as fold reduction in ciprofloxacin MIC at 80.6 uM after 18 to 24 hrs by broth microdilution method; type: functional; how it was run: as §1
Staphylococcus aureus [20] = test: Potentiation of ciprofloxacin-induced antibacterial activity against wild type Staphylococcus aureus SA1199 assessed as fold reduction in ciprofloxacin MIC at 90.9 uM after 18 to 24 hrs by broth microdilution method; type: functional; how it was run: as §1
[21] = molecular target: T1, Quinolone resistance protein NorA (Staphylococcus aureus); test: Inhibition of NorA in Staphylococcus aureus SA1199B assessed as potentiation of ciprofloxacin-induced antibacterial activity by measuring fold reduction in ciprofloxacin MIC at 90.9 uM after 18 to 24 hrs by broth microdilution method; how it was run: as §1
[22] = molecular target: T1, Quinolone resistance protein NorA (Staphylococcus aureus); test: Inhibition of NorA in Staphylococcus aureus SA1199B assessed as potentiation of ciprofloxacin-induced antibacterial activity by measuring fold reduction in ciprofloxacin MIC at 22.9 uM after 18 to 24 hrs by broth microdilution method; how it was run: as §1
Staphylococcus aureus [23] = test: Potentiation of ciprofloxacin-induced antibacterial activity against wild type Staphylococcus aureus SA1199 assessed as fold reduction in ciprofloxacin MIC at 22.9 uM after 18 to 24 hrs by broth microdilution method; type: functional; how it was run: as §1
[24] = molecular target: T1, Quinolone resistance protein NorA (Staphylococcus aureus); test: Inhibition of NorA in Staphylococcus aureus SA1199B assessed as potentiation of ciprofloxacin-induced antibacterial activity by measuring fold reduction in ciprofloxacin MIC at 25.3 uM after 18 to 24 hrs by broth microdilution method; how it was run: as §1
Staphylococcus aureus [25] = test: Potentiation of ciprofloxacin-induced antibacterial activity against wild type Staphylococcus aureus SA1199 assessed as fold reduction in ciprofloxacin MIC at 25.3 uM after 18 to 24 hrs by broth microdilution method; type: functional; how it was run: as §1
[26] = molecular target: T1, Quinolone resistance protein NorA (Staphylococcus aureus); test: Potency index, ratio of compound effect to reserpine effect for inhibition of NorA in Staphylococcus aureus SA1199B assessed as potentiation of ciprofloxacin-induced antibacterial activity by measuring fold reduction in ciprofloxacin MIC
Staphylococcus aureus [27] = test: Potentiation of ciprofloxacin-induced antibacterial activity against wild type Staphylococcus aureus SA1199 assessed as fold reduction in ciprofloxacin MIC at 19.1 uM after 18 to 24 hrs by broth microdilution method; type: functional; how it was run: as §1
[28] = molecular target: T1, Quinolone resistance protein NorA (Staphylococcus aureus); test: Inhibition of NorA in Staphylococcus aureus SA1199B assessed as potentiation of ciprofloxacin-induced antibacterial activity by measuring fold reduction in ciprofloxacin MIC at 19.1 uM after 18 to 24 hrs by broth microdilution method; how it was run: as §1
Staphylococcus aureus [29] = test: Potentiation of ciprofloxacin-induced antibacterial activity against wild type Staphylococcus aureus SA1199 assessed as fold reduction in ciprofloxacin MIC at 23 uM after 18 to 24 hrs by broth microdilution method; type: functional; how it was run: as §1
[30] = molecular target: T1, Quinolone resistance protein NorA (Staphylococcus aureus); test: Inhibition of NorA in Staphylococcus aureus SA1199B assessed as potentiation of ciprofloxacin-induced antibacterial activity by measuring fold reduction in ciprofloxacin MIC at 23 uM after 18 to 24 hrs by broth microdilution method; how it was run: as §1
[31] = molecular target: T1, Quinolone resistance protein NorA (Staphylococcus aureus); test: Inhibition of NorA in Staphylococcus aureus SA1199B assessed as potentiation of ciprofloxacin-induced antibacterial activity by measuring fold reduction in ciprofloxacin MIC at 21 uM after 18 to 24 hrs by broth microdilution method; how it was run: as §1
Staphylococcus aureus [32] = test: Potentiation of ciprofloxacin-induced antibacterial activity against wild type Staphylococcus aureus SA1199 assessed as fold reduction in ciprofloxacin MIC at 21 uM after 18 to 24 hrs by broth microdilution method; type: functional; how it was run: as §1
[33] = molecular target: T1, Quinolone resistance protein NorA (Staphylococcus aureus); test: Inhibition of NorA in Staphylococcus aureus SA1199B assessed as potentiation of ciprofloxacin-induced antibacterial activity by measuring fold reduction in ciprofloxacin MIC at 73 uM after 18 to 24 hrs by broth microdilution method; how it was run: as §1
Staphylococcus aureus [34] = test: Potentiation of ciprofloxacin-induced antibacterial activity against wild type Staphylococcus aureus SA1199 assessed as fold reduction in ciprofloxacin MIC at 73 uM after 18 to 24 hrs by broth microdilution method; type: functional; how it was run: as §1

Row | Compound | MNTC (Staphylococcus aureus [2]) | Activity (Staphylococcus aureus [3]) | GI50 at 72 h [4] | Activity (Staphylococcus aureus [14]) | other results
1 | Cl.NCCN(CCc1c[nH]c2ccccc12)C(=O)/C=C/c1ccccc1 | 81.3 µM | Non-Toxic | 20.7 µM |  | fold change (FC) (Staphylococcus aureus [1]): 2; fold change (FC) [5]: 2
2 | Cl.N[C@@H](Cc1ccccc1)CN(CCc1c[nH]c2ccccc12)C(=O)/C=C/c1ccccc1 | 8.5 µM |  | 6.33 µM |  | growth inhibition (GI) (Staphylococcus aureus [6]): Toxic; MIC (Staphylococcus aureus [7]): 15.7 µg/mL; growth inhibition (GI) (Staphylococcus aureus [8]): Toxic; fold change (FC) (Staphylococcus aureus [9]): 2; fold change (FC) [10]: 2
3 | Cl.N[C@@H](Cc1ccccc1)CN(CCc1ccccc1)C(=O)/C=C/c1ccccc1 | 37.1 µM |  | 6.5 µM |  | MIC (Staphylococcus aureus [7]): 62.5 µg/mL; growth inhibition (GI) (Staphylococcus aureus [11]): Toxic; fold change (FC) [12]: 2; fold change (FC) (Staphylococcus aureus [13]): 2 - 4
4 | CC(C)(C)OC(=O)N[C@@H](Cc1ccccc1)CN(CCc1ccccc1)C(=O)/C=C/c1ccccc1 | 20.6 µM |  | 17.3 µM | Non-Toxic | fold change (FC) [15]: 1 to 2; fold change (FC) (Staphylococcus aureus [16]): 1
5 | COC(=O)[C@H]1[C@H]2C[C@@H]3c4[nH]c5cc(OC)ccc5c4CCN3C[C@H]2C[C@@H](OC(=O)c2cc(OC)c(OC)c(OC)c2)[C@@H]1OC [RESERPINE] | 32.9 µM |  | 14.7 µM |  | fold change (FC) (Staphylococcus aureus [17]): 2
6 | CC(C)[C@H](N)CN(CCc1ccccc1)C(=O)/C=C/c1ccccc1.Cl | 80.6 µM | Non-Toxic | 52.4 µM |  | fold change (FC) [18]: 2; fold change (FC) (Staphylococcus aureus [19]): 1 - 2
7 | Cl.NCCN(CCc1ccccc1)C(=O)/C=C/c1ccccc1 | 90.9 µM | Non-Toxic | 73.3 µM |  | fold change (FC) (Staphylococcus aureus [20]): 1 - 2; fold change (FC) [21]: 1
8 | CC(C)[C@@H](CN(CCc1ccccc1)C(=O)/C=C/c1ccccc1)NC(=O)OC(C)(C)C | 22.9 µM |  | 40.7 µM | Non-Toxic | fold change (FC) [22]: 2; fold change (FC) (Staphylococcus aureus [23]): 1 - 2
9 | CC(C)(C)OC(=O)NCCN(CCc1ccccc1)C(=O)/C=C/c1ccccc1 | 25.3 µM |  | 54.7 µM | Non-Toxic | fold change (FC) [24]: 2; fold change (FC) (Staphylococcus aureus [25]): 1
10 | CC(C)(C)OC(=O)N[C@@H](Cc1ccccc1)CN(CCc1c[nH]c2ccccc12)C(=O)/C=C/c1ccccc1 | 19.1 µM |  | 70 µM | Non-Toxic | Ratio [26]: 2; fold change (FC) (Staphylococcus aureus [27]): 1 - 2; fold change (FC) [28]: 4 to 8
11 | CC(C)(C)OC(=O)NCCN(CCc1c[nH]c2ccccc12)C(=O)/C=C/c1ccccc1 | 23 µM |  | 35.3 µM | Non-Toxic | fold change (FC) (Staphylococcus aureus [29]): 2; fold change (FC) [30]: 4
12 | CC(C)[C@@H](CN(CCc1c[nH]c2ccccc12)C(=O)/C=C/c1ccccc1)NC(=O)OC(C)(C)C | 21 µM |  | 43.7 µM | Non-Toxic | fold change (FC) [31]: 4; fold change (FC) (Staphylococcus aureus [32]): 1 - 2
13 | CC(C)[C@H](N)CN(CCc1c[nH]c2ccccc12)C(=O)/C=C/c1ccccc1.Cl | 73 µM | Non-Toxic | 25.3 µM |  | fold change (FC) [33]: 4; fold change (FC) (Staphylococcus aureus [34]): 2 - 4
